Data as given in ChEMBL document CHEMBL5705892, “MK-2206, an allosteric Akt inhibitor, enhances antitumor efficacy by standard chemotherapeutic agents or molecular targeted drugs in vitro and in vivo” (Mol Cancer Ther, 2010).
Activity calls are given as the source filed them. The calls are words filed in the database; no cut-off is given here.

How the values were obtained:
NCI-H460 [1] = test: Synergistic antiproliferative activity against human NCI-H460 cells assessed as combination index at ED90 measured after 72 hrs in presence of erlotinib by celltiter-glo assay; type: functional
NCI-H460 [2] = test: Synergistic antiproliferative activity against human NCI-H460 cells assessed as combination index at ED25 to ED90 measured after 72 hrs in presence of gemcitabine by celltiter-glo assay; type: functional
ZR-75-1 = test: Synergistic antiproliferative activity against human ZR-75-1 cells assessed as combination index at ED75 measured after 72 hrs in presence of docetaxel by celltiter-glo assay; type: functional
HCC1954 [3] = test: Synergistic antiproliferative activity against human HCC1954 cells assessed as combination index at ED90 treated 24 hrs prior to lapatinib and measured after 72 hrs by celltiter-glo assay; type: functional; details: time 96 hrs
NCI-H460 [4] = test: Synergistic antiproliferative activity against human NCI-H460 cells assessed as combination index at ED50 measured after 72 hrs in presence of 5-FU by celltiter-glo assay; type: functional
SK-OV-3 [5] = test: Synergistic antiproliferative activity against human SK-OV-3 cells assessed as combination index at ED75 measured after 72 hrs in presence of lapatinib by celltiter-glo assay; type: functional
BT-474 [6] = test: Synergistic antiproliferative activity against human BT-474 cells assessed as combination index at ED90 measured after 72 hrs in presence of docetaxel by celltiter-glo assay; type: functional
Outline: (§1)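 Cells grown in RPMI 1640 with 10% heat-inactivated FBS at 37°C, 5% CO₂. Seeded at 2 to 3 × 10³ per well; drugs added 24 h later. […] Viability read as cellular ATP by CellTiter-Glo. CI calculated by Chou–Talalay from median-effect plots at ED50, ED75 and ED90.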

[7] = target: RAC-alpha serine/threonine-protein kinase (Homo sapiens) (UniProt P31749); test: Inhibition of AKT in human A-431 cells assessed as reduction in GSK3alpha/beta phosphorylation at S21/S9 residues at 5 umol/L measured after 5 hrs in presence of erlotinib by Western blot analysis; type: cell-based; details: dose 5.0 µmol/L
Outline: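 Cells were lysed in Tris-HCl pH 7.5, 150 mM NaCl, 1% Triton X-100 with protease and phosphatase inhibitors. Lysates were run on SDS-PAGE, transferred to nitrocellulose and probed with phospho-specific antibodies.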

[8] = Toxicity in human PC-3 cells xenografted CD1 nude mouse assessed as body weight loss at 120 mg/kg, po administered 3 times per week for 2 weeks starting 24 hrs post docetaxel treatment and measured during compound dosing relative to control; type: organism-based; details: in vivo, 336 h
Outline: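 Male CD1-nude mice with s.c. PC-3 tumours (50% Matrigel/50% PBS, left flank), randomized at mean 0.2 cm³, n=5/group, treated from 25 d post-implant. Body weight monitored versus vehicle-only controls.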

[9] = target: RAC-alpha serine/threonine-protein kinase (Homo sapiens) (UniProt P31749); test: Inhibition of AKT phosphorylation at S473 residue in human NCI-H661 cells at 3 umol/L measured after 4 to 24 hrs in presence of gemcitabine by MSD assay; details: time 4-24 hrs
NCI-H1993 = test: Induction of apoptosis in human NCI-H1993 cells assessed as fold induction of capsase-3/7 activity measured after 24 to 48 hrs in presence of carboplatin by caspase-glo 3/7 assay; type: functional; details: time 24-48 hrs
MDA-MB-468 [10] = test: Synergistic antiproliferative activity against lapatinib pretreated human MDA-MB-468 cells assessed as combination index at ED75 measured after 72 hrs by celltiter-glo assay; type: functional
NCI-H23 = test: Antiproliferative activity against human NCI-H23 cells assessed as reduction in cell proliferation measured after 72 hrs by celltiter-glo assay; type: functional, cell-based; details: NCI-H23, 72 h
Outline: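 Cells in RPMI 1640 with 10% heat-inactivated FBS at 37°C and 5% CO₂ were seeded at 2 to 3 × 10³ per well. […] Growth was read as cellular ATP by CellTiter-Glo.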

NCI-H460 [11] = test: Synergistic antiproliferative activity against human NCI-H460 cells assessed as combination index at ED90 measured after 72 hrs in presence of carboplatin by celltiter-glo assay; type: functional
SK-BR-3 = test: Synergistic antiproliferative activity against lapatinib pretreated human SK-BR-3 cells assessed as combination index at ED75 measured after 72 hrs by celltiter-glo assay; type: functional
A2780 [12] = test: Synergistic antiproliferative activity against human A2780 cells assessed as combination index at ED75 measured after 72 hrs in presence of doxorubicin by celltiter-glo assay; type: functional
Outline: (§2)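 Cells were seeded at 2–3 × 10³ per well in RPMI 1640 with 10% FBS. At 24 h, MK-2206 and the partner drug were added simultaneously at constant concentration ratios spanning each agent's IC₅₀, for 72 h. Growth was read as cellular ATP by CellTiter-Glo. CI was taken from median-effect plots of each agent alone and in combination (Chou–Talalay), at ED₅₀, ED₇₅ and ED₉₀.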

HCC70 [13] = test: Synergistic antiproliferative activity against lapatinib pretreated human HCC70 cells assessed as combination index at ED75 measured after 72 hrs by celltiter-glo assay; type: functional
HCC70 [14] = test: Synergistic antiproliferative activity against human HCC70 cells assessed as combination index at ED75 measured after 72 hrs in presence of docetaxel by celltiter-glo assay; type: functional; outline: as §1
HCC1954 [15] = test: Synergistic antiproliferative activity against human HCC1954 cells assessed as combination index at ED90 measured after 72 hrs in presence of lapatinib by celltiter-glo assay; type: functional; outline: as §1
A2780 [16] = test: Synergistic antiproliferative activity against human A2780 cells assessed as combination index at ED75 measured after 72 hrs in presence of gemcitabine by celltiter-glo assay; type: functional; outline: as §2
Calu-6 = test: Synergistic antiproliferative activity against human Calu-6 cells assessed as combination index at ED75 measured after 72 hrs in presence of erlotinib by celltiter-glo assay; type: functional; outline: as §1
BT-474 [17] = test: Synergistic antiproliferative activity against docetaxel pretreated human BT-474 cells assessed as combination index at ED90 measured after 72 hrs by celltiter-glo assay; type: functional
NCI-N87 = test: Synergistic antiproliferative activity against human NCI-N87 cells assessed as combination index at ED75 measured after 72 hrs in presence of lapatinib by celltiter-glo assay; type: functional
SK-OV-3 [18] = test: Synergistic antiproliferative activity against human SK-OV-3 cells assessed as combination index at ED75 treated 24 hrs prior to lapatinib and measured after 72 hrs by celltiter-glo assay; type: functional; details: time 96 hrs
MCF7 = test: Synergistic antiproliferative activity against human MCF7 cells assessed as combination index at ED90 measured after 72 hrs in presence of docetaxel by celltiter-glo assay; type: functional; outline: as §1
NCI-H460 [19] = test: Synergistic antiproliferative activity against human NCI-H460 cells assessed as combination index at ED75 measured after 72 hrs in presence of erlotinib by celltiter-glo assay; type: functional
HCC70 [20] = test: Synergistic antiproliferative activity against human HCC70 cells assessed as combination index at ED90 measured after 72 hrs in presence of lapatinib by celltiter-glo assay; type: functional; outline: as §1
MDA-MB-468 [21] = test: Synergistic antiproliferative activity against human MDA-MB-468 cells assessed as combination index at ED50 treated 24 hrs prior to lapatinib and measured after 72 hrs by celltiter-glo assay; type: functional; details: time 96 hrs

Chain of RAC-alpha serine/threonine-protein kinase (Homo sapiens) (P31749 whole entry): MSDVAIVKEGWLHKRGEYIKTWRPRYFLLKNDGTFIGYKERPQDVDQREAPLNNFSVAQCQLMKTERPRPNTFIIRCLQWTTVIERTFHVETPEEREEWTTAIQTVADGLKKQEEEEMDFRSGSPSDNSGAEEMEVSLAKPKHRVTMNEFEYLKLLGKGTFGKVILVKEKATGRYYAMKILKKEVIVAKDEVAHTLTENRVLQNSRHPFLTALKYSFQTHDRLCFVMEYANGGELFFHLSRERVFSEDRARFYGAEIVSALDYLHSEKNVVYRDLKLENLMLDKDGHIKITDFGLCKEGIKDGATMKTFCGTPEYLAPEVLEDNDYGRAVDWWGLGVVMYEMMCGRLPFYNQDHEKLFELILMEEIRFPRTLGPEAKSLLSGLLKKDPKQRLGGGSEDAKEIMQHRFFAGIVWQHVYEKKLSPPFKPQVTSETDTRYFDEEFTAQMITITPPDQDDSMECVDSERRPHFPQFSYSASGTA

Q: For `Cl.NC1(c2ccc(-c3nc4ccn5c(=O)[nH]nc5c4cc3-c3ccccc3)cc2)CCC1`, which CI90 (NCI-H460 [1]) is on record?
A: 0.17

Q: And the CI (NCI-H460 [2])?
A: 0.33

Q: And the CI75 (ZR-75-1)?
A: 0.2

Q: What about the CI90 (HCC1954 [3]) of the same molecule?
A: 0.18

Q: And the CI50 (NCI-H460 [4])?
A: 0.66

Q: And the CI75 (SK-OV-3 [5])?
A: 0.13

Q: And the CI90 (BT-474 [6])?
A: 0.7

Q: And the inhibition [7]?
A: Active

Q: And the Activity [8]?
A: 9%

Q: What about the inhibition [9] of the same molecule?
A: Active

Q: What about the “fold change (FC)” value (NCI-H1993) of the same molecule?
A: 1.2

Q: And the CI75 (MDA-MB-468 [10])?
A: 0.18

Q: And the IC50 (NCI-H23)?
A: 14.1 µM

Q: And the CI90 (NCI-H460 [11])?
A: 0.37

Q: And the CI75 (SK-BR-3)?
A: 0.18

Q: What about the CI75 (A2780 [12]) of the same molecule?
A: 0.43

Q: And the CI75 (HCC70 [13])?
A: 0.18

Q: What about the CI75 (HCC70 [14]) of the same molecule?
A: 0.7

Q: And the CI90 (HCC1954 [15])?
A: 0.11

Q: And the CI75 (A2780 [16])?
A: 0.43

Q: And the CI75 (Calu-6)?
A: 0.25

Q: What about the CI90 (BT-474 [17]) of the same molecule?
A: 0.3

Q: And the CI75 (NCI-N87)?
A: 0.55

Q: And the CI75 (SK-OV-3 [18])?
A: 0.18

Q: What about the CI90 (MCF7) of the same molecule?
A: 0.3

Q: And the CI75 (NCI-H460 [19])?
A: 0.23

Q: What about the CI90 (HCC70 [20]) of the same molecule?
A: 0.2

Q: What about the CI50 (MDA-MB-468 [21]) of the same molecule?
A: 0.18
